Each structure is given as a SMILES string. The source made the active and inactive calls.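 Rule for the calls: active = calcium signal ratio cut to more than 3 SD under the fully stimulated control mean yet still positive, in both repeats and the primary screen; inactive = the rest.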

Sequence of Short transient receptor potential channel 4 (Mus musculus) (Q9QUQ5 whole entry, looked up): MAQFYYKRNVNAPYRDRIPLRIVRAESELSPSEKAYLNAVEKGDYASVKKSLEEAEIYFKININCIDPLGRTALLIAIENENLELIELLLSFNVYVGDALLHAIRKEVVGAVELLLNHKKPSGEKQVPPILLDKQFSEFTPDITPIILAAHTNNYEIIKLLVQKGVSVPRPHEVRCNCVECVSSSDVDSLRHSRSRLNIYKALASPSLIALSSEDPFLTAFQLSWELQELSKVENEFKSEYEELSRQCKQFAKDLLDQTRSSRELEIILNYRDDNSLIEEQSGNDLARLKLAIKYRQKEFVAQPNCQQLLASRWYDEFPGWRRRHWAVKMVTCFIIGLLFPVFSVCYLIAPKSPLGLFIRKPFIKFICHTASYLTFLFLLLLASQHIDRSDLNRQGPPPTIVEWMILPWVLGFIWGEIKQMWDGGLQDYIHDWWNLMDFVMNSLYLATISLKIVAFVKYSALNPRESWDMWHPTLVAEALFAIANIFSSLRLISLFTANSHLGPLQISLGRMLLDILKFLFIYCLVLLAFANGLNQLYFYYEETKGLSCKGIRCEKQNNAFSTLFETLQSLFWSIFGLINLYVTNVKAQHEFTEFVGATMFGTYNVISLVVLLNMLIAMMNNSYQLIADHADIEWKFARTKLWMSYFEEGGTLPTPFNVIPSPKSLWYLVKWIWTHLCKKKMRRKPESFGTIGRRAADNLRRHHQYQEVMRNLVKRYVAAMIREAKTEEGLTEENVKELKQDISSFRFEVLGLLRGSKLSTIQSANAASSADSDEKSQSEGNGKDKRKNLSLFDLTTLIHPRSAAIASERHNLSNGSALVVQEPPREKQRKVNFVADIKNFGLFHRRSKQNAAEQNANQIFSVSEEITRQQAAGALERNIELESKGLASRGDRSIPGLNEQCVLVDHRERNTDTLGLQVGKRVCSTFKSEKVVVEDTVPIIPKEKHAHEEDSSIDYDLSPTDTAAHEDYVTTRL

This assay has as its target Short transient receptor potential channel 4 (Mus musculus) (UniProt Q9QUQ5). Briefly: blockers of DAMGO-evoked TRPC4 calcium flux – cell-based, second round, Fluo4, HEK293 TRPC4beta/mu-opioid, 1 µM, confirmation (AID 2637). Conditions: at 1 µM. In short, it runs like this:
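Doses: 1 µM single point / Material: HEK293 cells with TRPC4beta plus mu-opioid receptor / Control set: DAMGO ECmax control wells and wells without test compound / Schedule: dye loading 45 min room temperature, compound pre-incubation 110 s / Measured by: kinetic Fluo4 Ca2+ fluorescence reading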
In the case of `Cc1cc(N2CCCCC2)nc(NCc2ccccc2)n1`, the outcome was inactive.
For `COCCNC(=O)/C(C#N)=C/c1cc(C(C)C)c(OC)cc1C`, the result was inactive.
Regarding `CCN1CCN(c2ccc(S(=O)(=O)N3CCCCC3)cc2NC(=O)COc2cc(C)ccc2Cl)CC1`, the outcome was inactive.
With `FC(F)(F)COc1nc(N2CCCCC2)nc(N2CCNCC2)n1` the entry was “inactive”; with `CCSc1nnc([C@H](Cc2c[nH]c3ccccc23)NC(=O)OC(C)(C)C)o1`, “inactive”; with `COc1ccc(/C=C(\C#N)C(=O)N2CCOCC2)cc1Br`, “inactive”.
With `N#Cc1ccc(OCC(O)CN2CCN(c3ncc(C(F)(F)F)cc3Cl)CC2)cc1` (configuration not stated) the entry was “inactive”; with `CCCC1=C(C(=O)OCC)C(c2cc(Cl)cc(OC)c2OCC(=O)OCC)NC(=O)N1` (configuration not stated), “inactive”; with `CCCCCc1ccc(OCCCC[n+]2ccccc2)c(CCCCC)c1`, “inactive”.
With `CC(C)(C)c1ccccc1OCCCCCn1ccnc1` the entry was “inactive”; with `CCOC(=O)COc1cc(-n2c(=S)[nH]c3ccccc3c2=O)c(Cl)cc1Cl`, “inactive”.
As for `CCCCc1nc(N2CCOCC2)c(C#N)c2c1CCCC2`, the result was inactive.
Take `CCN1CCN(c2ccc(NC(=O)CCc3c(C)nc4c(-c5ccc(F)cc5)c(C)nn4c3C)cc2)CC1`: the outcome was inactive.
With `CCOc1cc(/C=C(\C#N)C(=O)Nc2cccc(C(=O)O)c2)cc(Br)c1OC(=O)c1ccc(OC)cc1` the entry was “inactive”; with `COc1ccc(Cl)c2sc(N(CCN(C)C)C(=O)c3ccc4c(c3)OCCO4)nc12`, “inactive”; with `CCCCN1C(=O)C(=O)N(CC(=O)Nc2cc(OCC)c(N3CCOCC3)cc2OCC)C1=O`, “inactive”.
With `CN(C)CCOc1ccc2ccccc2c1` the entry was “inactive”.

Source of the values: PubChem BioAssay.
